{"data": "Published values pooled from the literature", "PTK2": "Focal adhesion kinase 1 (PTK2, Homo sapiens, UniProt Q05397)", "PRMT3": "Protein arginine N-methyltransferase 3 (PRMT3, Homo sapiens, UniProt O60678)", "LDHA": "L-lactate dehydrogenase A chain (LDHA, Homo sapiens, UniProt P00338)", "note": "Lines come from different studies, so protocols differ."}
{"Structure (SMILES)": "C[C@H]1Oc2cc(cnc2N)-c2c(nn(C)c2C#N)CN(C)C(=O)c2ccc(F)cc21", "target": "PTK2", "observed": "enzyme activity", "action": "inhibitor", "method": "radiometric", "IC50": "4 nM"}
{"Structure (SMILES)": "O=C(c1ccccc1)c1ccc2n1CCC2C(=O)O (stereo not shown)", "target": "Solute carrier family 22 member 6 (SLC22A6, Homo sapiens, UniProt Q4U2R8)", "observed": "transporter uptake", "action": "inhibitor", "IC50": "653 nM"}
{"Structure (SMILES)": "C=CC(=O)Nc1cc(Nc2nccc(Nc3cc(Cl)c(F)cc3C(C)(C)O)n2)c(OC)cc1N1CC[C@@H](N(C)C)C1", "target": "PTK2", "observed": "enzyme activity", "action": "inhibitor", "setting": "with preincubation", "IC50": "255 nM"}
{"Structure (SMILES)": "CC1=C[C@@]2(C[C@H](C)[C@H]3CC=C(C)[C@@H](O[C@@H]4O[C@H](CO)[C@@H](O)[C@H](O)[C@H]4O)[C@@H]3O2)OC1=O", "target": "Tyrosine-protein phosphatase non-receptor type 1 (PTPN1, Homo sapiens, UniProt P18031)", "observed": "enzyme activity", "action": "inhibitor", "IC50": "91300 nM"}
{"Structure (SMILES)": "CC[C@@H](C)[C@@H](NC(=O)[C@@H](CCC(N)=O)NC(=O)[C@H](NC(C)=O)C(C)C)C(=O)N[C@@H](C(=O)N[C@H](Cc1ccc(O)cc1)C(=O)N[C@H](CCCCN)C(N)=O)C(C)C", "target": "Insulin (INS, Homo sapiens, UniProt P01308)", "observed": "enzyme activity", "action": "inhibitor", "pH": "pH 7.4", "IC50": "~75000 nM"}
{"Structure (SMILES)": "O=C(c1ccc(O)cc1O)[C@H](O)[C@@H](O)c1ccc(O)cc1", "target": "Amine oxidase [flavin-containing] A (MAOA, Homo sapiens, UniProt P21397)", "observed": "enzyme activity", "action": "inhibitor", "IC50": "620 nM"}
{"Structure (SMILES)": "CCNC(=O)NCCSC[C@H]1O[C@@H](n2cnc3c(N)ncnc32)[C@H](O)[C@@H]1O", "target": "PRMT3", "observed": "enzyme activity", "action": "inhibitor", "method": "fluorescence", "IC50": "> 100000 nM"}
{"Structure (SMILES)": "O=c1cc(-c2ccc(O)c(O)c2)oc2cc(O[C@@H]3O[C@H](CO)[C@@H](O)[C@H](O)[C@H]3O)cc(O)c12", "target": "LDHA", "observed": "enzyme activity", "action": "inhibitor", "pH": "pH 7.4", "IC50": "139000 nM"}
{"Structure (SMILES)": "COc1ccc(C2=NN(C3CCCCCC3)C(=O)[C@@H]3CC=CC[C@H]23)cc1-c1ccc(C(N)=O)cc1 (relative stereo)", "target": "High affinity 3',5'-cyclic-AMP phosphodiesterase 7A (PDE7A, Homo sapiens, UniProt Q13946)", "observed": "enzyme activity", "action": "inhibitor", "IC50": "> 10000 nM"}
{"Structure (SMILES)": "CCOC(F)(F)c1nnc2cnc(-c3cnc(OCC(F)(F)F)c(F)c3)cn12", "target": "Sodium channel protein type 1 subunit alpha (SCN1A, Homo sapiens, UniProt P35498)", "observed": "ion current", "action": "inhibitor", "method": "patch clamp", "IC50": "683 nM"}
{"Structure (SMILES)": "CN1CCN(c2ccc(Nc3ncc4cc(C#N)c(=O)n(C5CCCC5)c4n3)cc2)CC1", "target": "Serine/threonine-protein kinase MARK2 (MARK2, Homo sapiens, UniProt Q7KZI7)", "observed": "enzyme activity", "action": "inhibitor", "IC50": "566 nM"}
{"Structure (SMILES)": "CCn1ncc2c1-c1cnc(N)c(c1)O[C@H](C)c1cc(F)ccc1-c1nn(C)nc1C2", "target": "High affinity nerve growth factor receptor (NTRK1, Homo sapiens, UniProt P04629)", "observed": "enzyme activity", "action": "inhibitor", "IC50": "260 nM"}
{"Structure (SMILES)": "Nc1ncnc2c1ncn2[C@@H]1O[C@H](CSCCNC(=O)Nc2ccc(F)cc2)[C@@H](O)[C@H]1O", "target": "PRMT3", "observed": "enzyme activity", "action": "inhibitor", "method": "fluorescence", "IC50": "2000 nM"}
{"Structure (SMILES)": "O=c1oc(Cl)c(Cl)c2ccccc12", "target": "Rhomboid protease AarA (Providencia stuartii, UniProt P46116)", "observed": "enzyme activity", "action": "inhibitor", "IC50": "54000 nM"}
{"Structure (SMILES)": "COc1cc2c(OC)nc3c4cc5c(cc4cc(OCCCN4CCC(N6CCCCC6)CC4)c3c2cc1OC)OCO5", "target": "Tyrosyl-DNA phosphodiesterase 1 (TDP1, Homo sapiens, UniProt Q9NUW8)", "observed": "enzyme activity", "action": "inhibitor", "method": "fluorescence", "IC50": "6400 nM"}
{"Structure (SMILES)": "O=C(Nc1cccc(NS(=O)(=O)c2ccc3oc4cc([N+](=O)[O-])ccc4c3c2)c1)C1(O)CC1", "target": "LDHA", "observed": "enzyme activity", "action": "inhibitor", "IC50": "757 nM"}
{"Structure (SMILES)": "Cc1ccc(C(=O)Nc2ccc(S(=O)(=O)O)c3cc(S(=O)(=O)O)cc(S(=O)(=O)O)c23)cc1NC(=O)c1cccc(NC(=O)Nc2cccc(C(=O)Nc3cc(C(=O)Nc4ccc(S(=O)(=O)O)c5cc(S(=O)(=O)O)cc(S(=O)(=O)O)c45)ccc3C)c2)c1", "target": "P2X purinoceptor 4 (P2RX4, Homo sapiens, UniProt Q99571)", "observed": "calcium signal", "action": "antagonist", "IC50": "44200 nM"}
{"Structure (SMILES)": "CC1(C)C(/C=C/C=C2/N(CCCc3ccccc3)c3ccc(Cl)cc3C2(C)C)=[N+](CCCc2ccccc2)c2ccc(Cl)cc21", "target": "PRMT3", "observed": "enzyme activity", "action": "inhibitor", "method": "radiometric", "IC50": "1030 nM"}
{"Structure (SMILES)": "COc1cc(-c2cc(=O)c3c(O)c(OC)c(O[C@@H]4O[C@H](CO)[C@@H](O)[C@H](O)[C@H]4O[C@@H]4O[C@H](CO)[C@@H](O)[C@H](O)[C@H]4O)cc3o2)ccc1O", "target": "LDHA", "observed": "enzyme activity", "action": "inhibitor", "pH": "pH 7.4", "IC50": "260000 nM"}
